Data: ChEMBL document CHEMBL3286267, “Discovery of MK-4409, a Novel Oxazole FAAH Inhibitor for the Treatment of Inflammatory and Neuropathic Pain” (ACS Med Chem Lett, 2014)
In brackets after ≈: the same amount, converted by molar mass. Activity calls are given as the source filed them. The calls are words filed in the database; no cut-off is given here.

Assays:
[1] = target: T1, Fatty-acid amide hydrolase 1 (Homo sapiens, UniProt O00519); experiment: Inhibition of human FAAH lysate using AMCAA as substrate by fluorescence assay
T1 sequence (O00519 whole entry): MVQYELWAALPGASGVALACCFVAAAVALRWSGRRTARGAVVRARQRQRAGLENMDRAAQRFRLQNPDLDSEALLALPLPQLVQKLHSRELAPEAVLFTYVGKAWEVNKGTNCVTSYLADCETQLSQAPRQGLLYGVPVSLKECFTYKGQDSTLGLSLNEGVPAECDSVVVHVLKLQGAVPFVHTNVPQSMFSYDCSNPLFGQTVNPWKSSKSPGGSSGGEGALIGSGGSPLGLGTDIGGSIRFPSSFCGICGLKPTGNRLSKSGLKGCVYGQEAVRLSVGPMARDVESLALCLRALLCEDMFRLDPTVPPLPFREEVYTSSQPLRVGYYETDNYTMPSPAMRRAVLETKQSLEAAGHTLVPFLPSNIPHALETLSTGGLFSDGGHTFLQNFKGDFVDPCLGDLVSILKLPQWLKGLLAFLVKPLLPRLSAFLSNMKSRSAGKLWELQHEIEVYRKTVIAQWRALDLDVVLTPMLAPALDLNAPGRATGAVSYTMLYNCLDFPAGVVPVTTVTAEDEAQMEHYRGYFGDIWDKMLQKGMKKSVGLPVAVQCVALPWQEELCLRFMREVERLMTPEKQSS
Outline: (§1)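 In vitro assays, with values reported as the average of at least three duplicates.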

[2] = target: T2, Fatty-acid amide hydrolase 1 (Rattus norvegicus, UniProt P97612); experiment: Inhibition of rat FAAH lysate using AMCAA as substrate by fluorescence assay; outline: as §1
T2 sequence (P97612 whole entry): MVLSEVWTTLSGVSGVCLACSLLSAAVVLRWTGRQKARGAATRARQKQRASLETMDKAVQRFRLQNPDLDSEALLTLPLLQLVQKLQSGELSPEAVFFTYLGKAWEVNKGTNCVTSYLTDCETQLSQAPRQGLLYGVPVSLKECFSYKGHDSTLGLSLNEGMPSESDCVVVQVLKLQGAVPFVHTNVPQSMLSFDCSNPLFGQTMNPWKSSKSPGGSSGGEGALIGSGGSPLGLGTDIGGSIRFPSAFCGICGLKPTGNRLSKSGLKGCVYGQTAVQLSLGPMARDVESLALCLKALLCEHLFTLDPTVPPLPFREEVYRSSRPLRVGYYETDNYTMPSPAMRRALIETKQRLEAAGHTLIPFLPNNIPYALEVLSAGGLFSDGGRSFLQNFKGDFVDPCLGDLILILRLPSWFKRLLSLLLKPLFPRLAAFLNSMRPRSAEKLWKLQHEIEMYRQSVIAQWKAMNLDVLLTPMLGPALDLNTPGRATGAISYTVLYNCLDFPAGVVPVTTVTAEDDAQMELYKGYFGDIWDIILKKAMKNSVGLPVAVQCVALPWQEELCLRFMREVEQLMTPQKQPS

[3] = target: Voltage-gated inwardly rectifying potassium channel KCNH2 (Homo sapiens, UniProt Q12809); experiment: Displacement of [35S]MK-499 from human ERG
Sequence of Voltage-gated inwardly rectifying potassium channel KCNH2 (Q12809 whole entry): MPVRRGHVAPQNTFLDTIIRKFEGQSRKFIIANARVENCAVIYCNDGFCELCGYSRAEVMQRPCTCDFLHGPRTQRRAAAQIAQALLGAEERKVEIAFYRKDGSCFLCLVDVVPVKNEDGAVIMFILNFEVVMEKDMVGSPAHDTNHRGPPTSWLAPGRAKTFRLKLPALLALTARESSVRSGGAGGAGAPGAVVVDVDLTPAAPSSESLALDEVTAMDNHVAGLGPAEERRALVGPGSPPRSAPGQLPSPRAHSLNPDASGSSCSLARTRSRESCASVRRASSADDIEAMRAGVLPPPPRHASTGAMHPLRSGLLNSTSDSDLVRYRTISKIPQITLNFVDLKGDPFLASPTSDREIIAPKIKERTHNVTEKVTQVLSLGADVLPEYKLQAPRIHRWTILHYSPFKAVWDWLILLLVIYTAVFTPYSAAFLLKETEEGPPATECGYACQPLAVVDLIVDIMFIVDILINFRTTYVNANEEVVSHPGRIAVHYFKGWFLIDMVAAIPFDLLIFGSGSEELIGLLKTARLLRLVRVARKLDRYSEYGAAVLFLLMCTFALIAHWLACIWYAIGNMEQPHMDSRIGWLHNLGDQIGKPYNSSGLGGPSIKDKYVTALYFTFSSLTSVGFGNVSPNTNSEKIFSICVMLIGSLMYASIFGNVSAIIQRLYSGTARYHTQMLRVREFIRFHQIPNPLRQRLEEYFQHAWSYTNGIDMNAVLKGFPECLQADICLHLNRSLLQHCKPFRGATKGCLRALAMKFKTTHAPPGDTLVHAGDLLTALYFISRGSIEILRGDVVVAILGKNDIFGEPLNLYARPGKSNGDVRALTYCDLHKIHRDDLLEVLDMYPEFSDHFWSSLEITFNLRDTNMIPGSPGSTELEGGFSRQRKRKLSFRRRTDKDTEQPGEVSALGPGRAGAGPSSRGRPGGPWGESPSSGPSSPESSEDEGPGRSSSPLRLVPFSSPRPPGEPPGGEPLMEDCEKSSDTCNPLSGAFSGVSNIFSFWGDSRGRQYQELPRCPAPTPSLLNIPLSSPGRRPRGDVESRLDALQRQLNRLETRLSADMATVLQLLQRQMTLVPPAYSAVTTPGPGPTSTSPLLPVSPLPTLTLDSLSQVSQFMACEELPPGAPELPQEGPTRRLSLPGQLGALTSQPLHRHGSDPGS
Outline: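 hERG K+ channel binding assay measuring displacement of the radiolabelled channel blocker [35S]MK-499. Values are averages of at least three duplicates.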

[4] = Plasma concentration in Sprague-Dawley rat at 30 mg/kg/day, po measured after 24 hrs on day 10; type: ADME, organism-based; set-up: route oral
Outline: (§2)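 Chronic paradigm in the CFA inflammatory pain model in rats (intraplantar complete Freund's adjuvant in the hind paw). Daily oral dosing continued for up to 10 days, with a pan CB agonist run for comparison. Allodynia was followed over the days. Plasma exposures were sampled at 3 and 24 h after dosing at 30 mg/kg.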

[5] = Fraction unbound in rhesus monkey plasma; type: ADME, cell-free, Macaca mulatta
[6] = Plasma concentration in Sprague-Dawley rat at 30 mg/kg/day, po measured after 24 hrs on day 3; type: ADME, organism-based; set-up: route oral; outline: as §2
Rattus norvegicus [7] = experiment: Analgesic activity in Sprague-Dawley rat complete Freund's adjuvant-induced inflammatory pain model assessed as reversal of mechanical allodynia at 30 mg/kg, po single dose measured after 3 hrs; type: functional
Outline: (§3)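 Inflammatory pain induced in rats by intraplantar injection of complete Freund's adjuvant into the hind paw. Mechanical allodynia was assessed at 1 and 3 h after a single oral dose. For each rat, percent reversal = (postdose – predose)/(preinjury – predose), averaged over n = 6.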

[8] = Plasma concentration in Sprague-Dawley rat at 30 mg/kg/day, po measured after 24 hrs on day 9; type: ADME, organism-based; set-up: route oral; outline: as §2
Rattus norvegicus [9] = experiment: Toxicity in Harlan rat assessed as motor impairment at 3 mg/kg, po by rotarod test; type: organism-based; set-up: dose 3 mg/kg, route oral; conditions: in vivo
[10] = Plasma concentration in Sprague-Dawley rat at 30 mg/kg/day, po measured after 3 hrs on day 3; type: ADME, organism-based; set-up: route oral; outline: as §2
[11] = Fraction unbound in rat plasma; type: ADME, cell-free
Rattus norvegicus [12] = experiment: Antiallodynic activity in Harlan rat spinal nerve ligation model of neuropathic pain assessed as reversal of allodynia at 3 mg/kg, po; type: functional
[13] = Plasma concentration in Sprague-Dawley rat at 30 mg/kg/day, po measured after 3 hrs on day 9; type: ADME, organism-based; set-up: route oral; outline: as §2
[14] = Fraction unbound in human plasma; type: ADME, cell-free
Rattus norvegicus [15] = experiment: Analgesic activity in Sprague-Dawley rat complete Freund's adjuvant-induced inflammatory pain model assessed as reversal of mechanical allodynia at 10 mg/kg, po single dose measured after 1 hr; type: functional; outline: as §3
[16] = Plasma concentration in Sprague-Dawley rat at 30 mg/kg/day, po measured after 3 hrs on day 8; type: ADME, organism-based; set-up: route oral; outline: as §2
Rattus norvegicus [17] = experiment: Analgesic activity in Sprague-Dawley rat complete Freund's adjuvant-induced inflammatory pain model assessed as reversal of mechanical allodynia at 30 mg/kg/day, po measured up to 10 days; type: functional, organism-based; outline: as §2
[18] = Plasma concentration in Sprague-Dawley rat at 30 mg/kg/day, po measured after 3 hrs on day 10; type: ADME, organism-based; set-up: route oral; outline: as §2
[19] = Fraction unbound in dog plasma; type: ADME, cell-free, Canis lupus familiaris
[20] = Plasma concentration in Sprague-Dawley rat at 30 mg/kg/day, po measured after 24 hrs on day 5; type: ADME, organism-based; set-up: route oral; outline: as §2
[21] = Plasma concentration in Sprague-Dawley rat at 30 mg/kg/day, po measured after 24 hrs on day 8; type: ADME, organism-based; set-up: route oral; outline: as §2
Rattus norvegicus [22] = experiment: Analgesic activity in Sprague-Dawley rat complete Freund's adjuvant-induced inflammatory pain model assessed as reversal of mechanical allodynia at 10 mg/kg, po single dose measured after 3 hrs; type: functional; outline: as §3
[23] = Inhibition of human vesicular monoamine transporter; outline: as §1
[24] = Plasma concentration in Sprague-Dawley rat at 30 mg/kg/day, po measured after 3 hrs on day 2; type: ADME, organism-based; set-up: route oral; outline: as §2
Rattus norvegicus [25] = experiment: Dose normalized AUC in rat at 1 mg/kg, iv and 2 mg/kg, po; type: ADME, organism-based; conditions: in vivo
Outline: (§4)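 Rat PK given 1 mg/kg iv in DMSO/PEG400/H2O 20/60/20 and 2 mg/kg po in either Imwitor/Tween 1/1 or PEG400/Tween80/H2O 40/10/50. Half-life, clearance, volume of distribution, dose-normalized AUC (AUCN) and oral bioavailability were derived.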

Rattus norvegicus [26] = experiment: Analgesic activity in Sprague-Dawley rat complete Freund's adjuvant-induced inflammatory pain model assessed as reversal of mechanical allodynia at 30 mg/kg, po single dose measured after 1 hr; type: functional; outline: as §3
[27] = Clearance in rat at 1 mg/kg, iv and 2 mg/kg, po; type: ADME, organism-based; conditions: in vivo; outline: as §4
[28] = Volume of distribution at steady state in rat at 1 mg/kg, iv and 2 mg/kg, po; type: ADME, organism-based; conditions: in vivo, read-out: Vdss; outline: as §4
[29] = Plasma concentration in Sprague-Dawley rat at 30 mg/kg/day, po measured after 3 hrs on day 1; type: ADME, organism-based; set-up: route oral; outline: as §2
[30] = Plasma concentration in Sprague-Dawley rat at 30 mg/kg/day, po measured after 24 hrs on day 2; type: ADME, organism-based; set-up: route oral; outline: as §2
[31] = Half life in rat at 1 mg/kg, iv and 2 mg/kg, po; type: ADME, organism-based; conditions: in vivo; outline: as §4
[32] = Bioavailability in rat at 1 mg/kg, iv and 2 mg/kg, po; type: ADME, organism-based; conditions: in vivo; outline: as §4
[33] = Plasma concentration in Sprague-Dawley rat at 30 mg/kg/day, po measured after 3 hrs on day 5; type: ADME, organism-based; set-up: route oral; outline: as §2
Rattus norvegicus [34] = experiment: Antiallodynic activity in Harlan rat spinal nerve ligation model of neuropathic pain assessed as reversal of allodynia at 21 mg/kg, po; type: functional, organism-based; set-up: dose 21 mg/kg
Outline: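 Rat spinal nerve ligation model of neuropathic pain, scored as percent reversal of allodynia after dosing. A rota-rod test run alongside served as a counterscreen for motor impairment.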

[35] = Half life in rat at 1 mg/kg, iv and 1 to 2 mg/kg, po; type: ADME, organism-based; conditions: in vivo; outline: as §4
[36] = Clearance in rat at 1 mg/kg, iv and 1 to 2 mg/kg, po; type: ADME, organism-based; conditions: in vivo; outline: as §4
[37] = Volume of distribution at steady state in rat at 1 mg/kg, iv and 1 to 2 mg/kg, po; type: ADME, organism-based; conditions: in vivo, read-out: Vdss; outline: as §4
[38] = Solubility in fasted state simulated intestinal fluid; type: ADME
[39] = Bioavailability in rat at 1 mg/kg, iv and 1 to 2 mg/kg, po; type: ADME, organism-based; conditions: in vivo; outline: as §4
Rattus norvegicus [40] = experiment: Dose normalized AUC in rat at 1 mg/kg, iv and 1 to 2 mg/kg, po; type: ADME, organism-based; conditions: in vivo; outline: as §4
Rattus norvegicus [41] = experiment: Analgesic activity in Sprague-Dawley rat complete Freund's adjuvant-induced inflammatory pain model assessed as reversal of mechanical allodynia at 2 mg/kg/day, ip measured up to 5 days; type: functional, organism-based
Outline: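 Inflammatory pain induced in rats by intraplantar injection of complete Freund's adjuvant into the hind paws. Mechanical allodynia was followed under a chronic repeated-dosing paradigm across several days to check for loss of antinociception (tachyphylaxis).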

SMILES: Clc1ccc(Sc2c[nH]nc2-c2ccc3c(c2)OCCO3)cc1
- IC50 [1]: 119 nM
- IC50 [2]: 125 nM
- Ki [3]: 1540 nM

SMILES: CC(C)(O)c1ccc(-c2nc(-c3ccc(F)cc3)oc2Sc2ccc(Cl)cn2)cn1
- concentration at 24 h [4]: 7.9 µM
- fraction unbound [5]: 0.008
- concentration at 24 h [6]: 4.1 µM
- Activity (Rattus norvegicus [7]): 71%
- concentration at 24 h [8]: 8.3 µM
- Activity (Rattus norvegicus [9]): Non-toxic
- concentration at 3 h [10]: 11.9 µM
- fraction unbound [11]: 0.029
- inhibition in vivo at 3 mg/kg (Rattus norvegicus [12]): 50%
- concentration at 3 h [13]: 13.7 µM
- IC50 [1]: 11 nM
- fraction unbound [14]: 0.016
- Activity (Rattus norvegicus [15]): 49%
- concentration at 3 h [16]: 12.2 µM
- Activity (Rattus norvegicus [17]): Active
- concentration at 3 h [18]: 14.2 µM
- fraction unbound [19]: 0.012
- concentration at 24 h [20]: 6.5 µM
- IC50 [2]: 11 nM
- concentration at 24 h [21]: 7.3 µM
- Activity (Rattus norvegicus [22]): 51%
- EC50 [23]: > 20000 nM
- concentration at 3 h [24]: 8 µM
- AUC/dose (Rattus norvegicus [25]): 2.2 µM·kg·h/mg
- Activity (Rattus norvegicus [26]): 70%
- clearance [27]: 20 mL/min/kg
- Vd [28]: 6.2 L/kg
- concentration at 3 h [29]: 5.4 µM
- concentration at 24 h [30]: 2.1 µM
- half-life [31]: 4.3 h
- bioavailability [32]: 120%
- concentration at 3 h [33]: 13.2 µM
- Ki [3]: 1250 nM

SMILES: NC(=O)c1cccc(-c2cccc(OC(=O)NC3CCCCC3)c2)c1
- Activity (Rattus norvegicus [34]): Active

SMILES: CS(=O)(=O)c1ccc(-c2nn(-c3ccc(F)cc3)cc2Sc2ccc(Cl)cc2)cc1
- half-life [35]: 1.79 h
- IC50 [2]: 6 nM
- clearance [36]: 34 mL/min/kg
- EC50 [23]: 363 nM
- Vd [37]: 8.4 L/kg
- solubility [38]: 3 µg/mL (≈ 6.54 µM)
- bioavailability [39]: 100%
- AUC/dose (Rattus norvegicus [40]): 1.06 µM·kg·h/mg
- Ki [3]: 637 nM

SMILES: Cc1c(C(=O)c2cccc3ccccc23)c2cccc3c2n1[C@H](CN1CCOCC1)CO3
- Activity (Rattus norvegicus [41]): inactive
